According to ChEMBL document CHEMBL1156039, “Nonpeptide urotensin-II receptor antagonists: a new ligand class based on piperazino-phthalimide and piperazino-isoindolinone subunits” (J Med Chem, 2009):
Calls of active or inactive are those of the source. The calls are words filed in the database; no cut-off is given here. Where a SMILES comes first, the peptide text is derived from it. Bridges are numbered along the chain shown (N, C = ends). [ ]: non-standard residue; d: D form. 2Nal = N[C@@H](Cc1ccc2ccccc2c1)C(=O)O

Experiments:
[1] = target: T1, Urotensin-2 receptor (Homo sapiens, UniProt Q9UKP6); experiment: Displacement of [125I]urotensin 2 from urotensin 2 receptor in human RMS13 cells by scintillation proximity assay; assay type: cell-based
T1 sequence (Q9UKP6 whole entry): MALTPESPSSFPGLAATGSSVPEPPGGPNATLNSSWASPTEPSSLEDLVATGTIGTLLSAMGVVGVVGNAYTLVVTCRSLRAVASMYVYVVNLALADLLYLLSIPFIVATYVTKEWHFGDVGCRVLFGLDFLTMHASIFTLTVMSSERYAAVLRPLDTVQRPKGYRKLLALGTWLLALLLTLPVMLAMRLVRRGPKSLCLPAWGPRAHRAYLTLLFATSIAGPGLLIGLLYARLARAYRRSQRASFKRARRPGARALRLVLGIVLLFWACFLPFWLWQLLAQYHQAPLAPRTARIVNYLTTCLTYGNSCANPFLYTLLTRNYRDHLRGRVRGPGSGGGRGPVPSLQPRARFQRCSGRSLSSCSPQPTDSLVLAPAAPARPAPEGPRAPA

[2] = target: T2, Urotensin-2 receptor (Rattus norvegicus, UniProt P49684); experiment: Antagonist activity at rat urotensin 2 receptor expressed in CHOK1 cells assessed as inhibition of urotensin 2-induced intracellular calcium mobilization after 1 hr by FLIPR assay; assay type: functional, cell-based, CHO-K1
T2 sequence (P49684 whole entry): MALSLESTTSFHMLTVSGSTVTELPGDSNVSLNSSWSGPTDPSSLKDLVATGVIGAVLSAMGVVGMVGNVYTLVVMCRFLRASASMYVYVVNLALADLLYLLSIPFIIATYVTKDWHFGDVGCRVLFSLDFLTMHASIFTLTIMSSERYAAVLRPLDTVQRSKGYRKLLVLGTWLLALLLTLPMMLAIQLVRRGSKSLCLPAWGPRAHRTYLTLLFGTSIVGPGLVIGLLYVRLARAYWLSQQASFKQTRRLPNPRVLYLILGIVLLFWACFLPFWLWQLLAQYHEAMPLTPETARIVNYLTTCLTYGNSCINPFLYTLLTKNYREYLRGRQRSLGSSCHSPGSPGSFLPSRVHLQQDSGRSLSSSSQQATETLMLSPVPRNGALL
How it was run: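 Stable CHO-K1 line expressing rat UT, selected with G418 and seeded 24 h ahead. Cells loaded with calcium dye for 1 h at 37 °C in HBSS/20 mM HEPES/0.1% BSA/2.5 mM probenecid, pH 7.4. Compound preincubated 10 min, then agonist added: goby U-II 0.1 nM or peptide agonist 0.3 or 1 nM. FLIPR calcium read at 23 °C; N = 2-6.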

[3] = target: T1, Urotensin-2 receptor; experiment: Antagonist activity at urotensin 2 receptor in human RMS13 cells assessed as inhibition of urotensin 2-induced intracellular calcium mobilization after 1 hr by FLIPR assay; assay type: functional, cell-based
How it was run: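 Human rhabdomyosarcoma (RMS13) cells expressing endogenous UT. Inhibition of U-II-driven calcium mobilization measured by FLIPR; N = 2-6.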

[4] = target: T2, Urotensin-2 receptor; experiment: Antagonist activity at rat urotensin 2 receptor expressed in CHOK1 cells assessed as inhibition of urotensin 2-induced intracellular calcium mobilization after 10 min by FLIPR assay
[5] = target: 5-hydroxytryptamine receptor 1B (Homo sapiens) (UniProt P28222); experiment: Inhibition of 5HT1B receptor at 10 uM
Sequence of 5-hydroxytryptamine receptor 1B (Homo sapiens) (P28222 whole entry): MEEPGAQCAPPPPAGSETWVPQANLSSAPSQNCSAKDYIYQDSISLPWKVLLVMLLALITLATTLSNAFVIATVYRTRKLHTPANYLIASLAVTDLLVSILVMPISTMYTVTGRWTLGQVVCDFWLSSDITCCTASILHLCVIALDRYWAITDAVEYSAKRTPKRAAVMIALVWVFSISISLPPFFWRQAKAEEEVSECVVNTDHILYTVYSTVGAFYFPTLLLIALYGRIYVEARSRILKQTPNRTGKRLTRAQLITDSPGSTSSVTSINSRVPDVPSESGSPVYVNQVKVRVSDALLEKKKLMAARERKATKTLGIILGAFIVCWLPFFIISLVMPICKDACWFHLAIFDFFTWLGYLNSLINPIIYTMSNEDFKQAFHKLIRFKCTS

[6] = target: T3, 5-hydroxytryptamine receptor 1A (Homo sapiens) (UniProt P08908); experiment: Inhibition of human 5HT1A receptor at 10 uM
T3 sequence (whole entry): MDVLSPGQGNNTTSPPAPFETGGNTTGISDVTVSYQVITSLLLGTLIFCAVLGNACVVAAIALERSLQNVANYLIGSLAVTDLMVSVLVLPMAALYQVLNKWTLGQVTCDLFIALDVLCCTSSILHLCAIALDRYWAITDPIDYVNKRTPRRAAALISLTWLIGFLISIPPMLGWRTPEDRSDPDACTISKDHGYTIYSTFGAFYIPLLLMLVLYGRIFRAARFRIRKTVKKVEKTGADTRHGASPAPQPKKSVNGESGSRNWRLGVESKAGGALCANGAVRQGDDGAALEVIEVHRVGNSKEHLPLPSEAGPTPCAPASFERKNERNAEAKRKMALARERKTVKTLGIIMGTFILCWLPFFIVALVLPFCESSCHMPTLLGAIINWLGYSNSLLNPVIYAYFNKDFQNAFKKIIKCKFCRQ

[7] = target: Muscarinic acetylcholine receptor M3 (Homo sapiens) (UniProt P20309); experiment: Inhibition of human muscarinic M3 receptor at 10 uM
Sequence of Muscarinic acetylcholine receptor M3 (Homo sapiens) (P20309 whole entry, looked up): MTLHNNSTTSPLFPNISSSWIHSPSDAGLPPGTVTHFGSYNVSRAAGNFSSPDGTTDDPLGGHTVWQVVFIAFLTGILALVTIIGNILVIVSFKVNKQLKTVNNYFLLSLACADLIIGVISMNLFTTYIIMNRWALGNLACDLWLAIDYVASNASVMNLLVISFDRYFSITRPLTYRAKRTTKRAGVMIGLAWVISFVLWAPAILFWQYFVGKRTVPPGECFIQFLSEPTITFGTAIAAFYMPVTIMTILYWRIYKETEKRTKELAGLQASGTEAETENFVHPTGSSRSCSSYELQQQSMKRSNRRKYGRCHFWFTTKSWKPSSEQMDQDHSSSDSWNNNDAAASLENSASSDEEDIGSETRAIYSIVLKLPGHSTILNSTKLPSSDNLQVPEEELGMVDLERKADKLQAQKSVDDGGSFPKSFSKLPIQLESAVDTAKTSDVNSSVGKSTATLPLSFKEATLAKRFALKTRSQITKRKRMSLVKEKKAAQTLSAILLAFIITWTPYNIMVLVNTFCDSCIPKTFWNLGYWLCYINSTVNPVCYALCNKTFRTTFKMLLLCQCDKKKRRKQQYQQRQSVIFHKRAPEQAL

[8] = Inhibition of alpha1 adrenergic receptor at 10 uM
How it was run: (§1)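 Part of a contract panel of 50 receptors and ion channels. Each target was run as a binding assay with a reference ligand, with the test compound at 10 μM.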

[9] = system: Rattus norvegicus; experiment: Inhibition of ear flushing in Sprague-Dawley rat ear-flush model assessed as complete attenuation of urotensin 2-induced increase in ear pinna temperature at 10 mg/kg, iv administered 15 mins prior to urotensin 2 challenge; assay type: functional, organism-based; parameters: dose 10 mg/kg
[10] = system: Rattus norvegicus; experiment: Inhibition of ear flushing in Sprague-Dawley rat ear-flush model assessed as attenuation of urotensin 2-induced increase in ear pinna temperature at 3 mg/kg, iv administered 15 mins prior to urotensin 2 challenge; assay type: functional, organism-based; parameters: dose 3 mg/kg
[11] = target: T4, Muscarinic acetylcholine receptor M1 (Homo sapiens) (UniProt P11229); experiment: Inhibition of human muscarinic M1 receptor at 10 uM
T4 sequence (whole entry): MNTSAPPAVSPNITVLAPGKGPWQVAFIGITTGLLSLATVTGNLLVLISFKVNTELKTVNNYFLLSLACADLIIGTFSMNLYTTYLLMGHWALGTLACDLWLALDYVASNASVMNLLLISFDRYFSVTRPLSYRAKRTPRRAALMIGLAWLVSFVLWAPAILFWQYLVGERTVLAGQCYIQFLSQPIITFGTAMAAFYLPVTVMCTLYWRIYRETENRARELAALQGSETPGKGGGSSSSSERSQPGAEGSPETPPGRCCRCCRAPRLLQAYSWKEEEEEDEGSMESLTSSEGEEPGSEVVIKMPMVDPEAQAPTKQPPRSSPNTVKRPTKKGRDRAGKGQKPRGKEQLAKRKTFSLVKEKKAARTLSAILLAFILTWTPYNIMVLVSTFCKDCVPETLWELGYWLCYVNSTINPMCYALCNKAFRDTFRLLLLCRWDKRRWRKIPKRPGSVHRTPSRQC

[12] = Inhibition of sodium channel site 2 at 10 uM; how it was run: as §1
[13] = system: Aorta; experiment: Vasorelaxant activity in Wistar rat thoracic aortic ring assessed as inhibition of contraction at 100 nM
[14] = Half life in human liver microsomes; assay type: ADME, Microsome
[15] = Half life in rat; assay type: ADME, organism-based; conditions: in vivo
[16] = Oral bioavailability in rat; assay type: ADME, organism-based; conditions: in vivo
[17] = target: T2, Urotensin-2 receptor; experiment: Displacement of [125I]urotensin 2 from rat urotensin 2 receptor expressed in CHOK1 cells by scintillation proximity assay; assay type: cell-based, CHO-K1
How it was run: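 Membranes from CHO cells stably expressing rat UT were precoupled to WGA-coated SPA beads (15 μg membrane/mg beads, 30 min, room temperature) in 50 mM Tris-HCl, 5 mM MgCl2, 0.1% BSA, pH 7.4. Final conditions: 1.0 mg beads per well, 0.17 nM [125I]-[Tyr]-rat U-II, and varied compound concentrations, shaken 3 h at 22 °C. Nonspecific binding was defined with 1 μM rat U-II.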

[18] = in the assay text read “after 10 min” for “after 1 hr”

Row | SMILES | Ki [1] [nM] | IC50 [3] [nM] | IC50 [4] [nM] | other results
1 | COc1ccc(C(CNS(=O)(=O)c2cccs2)N2C(=O)c3cccc(N4CCN([C@@H](C)c5ccccc5)CC4)c3C2=O)cc1OC (stereo not given in full) | 290 | – | – | IC50 [2, 18]: 75 nM
2 | COc1ccc([C@@H](CCCN(C)S(=O)(=O)c2cccs2)N2Cc3c(cccc3N3CCN(C4CC4)CC3)C2=O)cc1OC | – | 1200 | – | –
3 | CCN1CCN(c2cccc3c2CN([C@H](CCCNc2cncc(Cl)n2)c2ccc(OC)c(OC)c2)C3=O)CC1 | 62 | 500 | 1 | –
4 | CCN1CCN(c2cccc3c2CN([C@H](CCCNS(=O)(=O)c2cccs2)c2ccc(OC)c(OC)c2)C3=O)CC1 | – | – | – | inhibition [5]: 66%; inhibition [6]: 93%; inhibition [7]: 55%; inhibition [8]: 68%; Activity [9]: Active; Activity [10]: Active; inhibition [11]: 65%; inhibition [12]: 59%; inhibition at 0.1 µM [13]: 74%
5 | COc1ccc(C(CCCNS(=O)(=O)c2cccs2)N2C(=O)c3cccc(N4CCN([C@H](C)c5ccccc5)CC4)c3C2=O)cc1OC (stereo not given in full) | – | 250 | – | –
6 | COc1ccc([C@@H](CCCNS(=O)(=O)c2ccc(Cl)s2)N2C(=O)c3cccc(N4CCN([C@H](C)c5ccccc5)CC4)c3C2=O)cc1OC | – | – | 1700 | –
7 | COc1ccc([C@@H](CCCCNC(=O)OC(C)(C)C)N2C(=O)c3cccc(N4CCN([C@H](C)c5ccccc5)CC4)c3C2=O)cc1OC | > 10000 | – | – | IC50 [2, 18]: 65000 nM
8 | COc1ccc([C@@H](CCCN(C)S(=O)(=O)c2cccs2)N2Cc3c(cccc3N3CCN(C)CC3)C2=O)cc1OC | < 6 | – | – | –
9 | COc1ccc(C(CCNC(=O)OC(C)(C)C)N2C(=O)c3cccc(N4CCN([C@@H](C)c5ccccc5)CC4)c3C2=O)cc1OC (stereo not given in full) | 540 | – | 110 | –
10 | COc1ccc([C@@H](CCCN(C)S(=O)(=O)c2cccs2)N2Cc3c(cccc3N3CCN(C(C)C)CC3)C2=O)cc1OC | – | 500 | – | –
11 | COc1ccc(CN2C(=O)c3cccc(N4CCN(Cc5c(F)cccc5F)CC4)c3C2=O)cc1OC | 310 | – | 1000 | half-life [14]: < 3 min
12 | CCN1CCN(c2cccc3c2CN([C@H](CCCNc2cncc(OC)n2)c2ccc(OC)c(OC)c2)C3=O)CC1 | 8 | 62 | – | IC50 [2, 18]: 4 nM
13 | CCN1CCN(c2cccc3c2[C@H]2CCC[C@H](c4ccc(OC)c(OC)c4)N2C3=O)CC1 | – | – | 14 | –
14 | COc1ccc([C@@H](CCCNC(=O)c2cnoc2C)N2Cc3c(cccc3N3CCN([C@H](C)c4ccccc4)CC3)C2=O)cc1OC | 15 | 320 | – | IC50 [2, 18]: 6 nM
15 | CCN1CCN(c2cccc3c2CN([C@H](CCCN(C)S(=O)(=O)c2cccs2)c2ccc(OC)c(OC)c2)C3=O)CC1 | < 5 | – | – | –
16 | CCN1CCN(c2cccc3c2CN([C@H](CCCNC(=O)c2cccs2)c2ccc(OC)c(OC)c2)C3=O)CC1 | – | 140 | – | –
17 | COc1ccc(C(CCNS(=O)(=O)c2cccs2)N2C(=O)c3cccc(N4CCN([C@H](C)c5ccccc5)CC4)c3C2=O)cc1OC (stereo not given in full) | 270 | – | 120 | –
18 | COc1ccc(C(CN)N2C(=O)c3cccc(N4CCN([C@@H](C)c5ccccc5)CC4)c3C2=O)cc1OC (stereo not given in full) | 700 | – | – | IC50 [2, 18]: 300 nM
19 | COc1cc(Br)c(S(=O)(=O)Nc2ccc(C(F)(F)F)c(O[C@@H]3CCN(C)C3)c2)cc1OC | – | – | – | Activity [9]: Active; IC50 [2, 18]: 34 nM; inhibition at 0.1 µM [13]: 97%
20 | Cc1cc(NC(=O)NCCN2CCC(O)(Cc3ccccc3)CC2)c2ccccc2n1 [PALOSURAN] | 41 | 320 | – | IC50 [2, 18]: > 75000 nM
21 | COc1ccc([C@@H](CCCNS(C)(=O)=O)N2C(=O)c3cccc(N4CCN([C@H](C)c5ccccc5)CC4)c3C2=O)cc1OC | 1400 | – | 110 | –
22 | COc1ccc(CN2C(=O)c3cccc(N4CCN(Cc5ccccc5)CC4)c3C2=O)cc1OC | 160 | – | – | half-life [14]: < 3 min
23 | COc1ccc(CN2C(=O)c3cccc(N4CCN([C@H](C)c5ccccc5)CC4)c3C2=O)cc1OC | – | 1900 | – | half-life [15]: 240 min; bioavailability [16]: 33%; half-life [14]: 29 min
24 | COc1ccc(C(CNC(=O)OC(C)(C)C)N2C(=O)c3cccc(N4CCN([C@@H](C)c5ccccc5)CC4)c3C2=O)cc1OC (stereo not given in full) | 430 | – | 120 | –
25 | CC(=O)N[C@H]1CSSC[C@@H](C(N)=O)NC(=O)[C@H](Cc2ccc3ccccc3c2)NC(=O)[C@H](CCCCN)NC(=O)[C@H](Cc2c[nH]c3ccccc23)NC(=O)[C@H](Cc2ccccc2)NC1=O (Ac-CFWK[2Nal]C-NH2; disulfide 1-6) | – | – | – | Ki [17]: 0.12 nM; EC50 [2]: 0.54 nM
26 | CCN1CCN(c2cccc3c2CN([C@H](CCCNS(=O)(=O)c2cn(C)c(C)n2)c2ccc(OC)c(OC)c2)C3=O)CC1 | 25 | 51 | – | IC50 [2]: 23 nM
